From article PMC10245299 (Bioorganic & medicinal chemistry letters, 2022)
pIC50: −log10 of the molar value. Like-named read-outs stand apart in the source and are kept apart here.

Columns and labels:
[1] = Stability in 5 mg/mL K562 extract in lysis buffer; assay type: in vitro ADME; details: n=2
[2] = by 24 hours in plasma; cited from earlier work
K562 cells [3] = details: read-out: Toxicity IC50, control compounds; cited from earlier work
[4] = Stability in 50% plasma in phosphate buffered saline; assay type: in vitro ADME
K562 cells [5] = assay: Direct toxicity against K562 cells; assay type: cell-based; details: Homo sapiens, K562, 72 h, read-out: Toxicity IC50
In short: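 Test compounds were applied directly to K562 cells, without T cells, to measure direct toxicity. n=3.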

Compound | pIC50 (K562 cells [3]) | pIC50 (K562 cells [5]) | further results
C/C(=C\CCP(=O)(OCOC(=O)C(C)(C)C)OCOC(=O)C(C)(C)C)CO [Compound 5] | < 4.00 | – | K562 extract (4 h, percent remaining) [1]: totally disappeared; percent metabolized in plasma [2]: 95%
CCOC(=O)CNP(=O)(CC/C=C(\C)CO)Oc1ccccc1 (centres unmarked) [Compound 6] | < 4.00 | – | –
C/C(=C\CCP(=O)(OCC(=O)OC(C)(C)C)Oc1ccccc1)CO (centres unmarked) [Compound 7] | < 4.00 | – | –
CCOC(=O)[C@H](C)NP(=O)(CCC=C(C)C)N[C@@H](C)C(=O)OCC [Compound 12] | – | – | remaining at 24 h [4]: ≥ 70%
CCOC(=O)CNP(=O)(CC/C=C(\C)CO)NCC(=O)OCC [Compound 16] | – | 4.00 to 5.00 | –
COC(=O)[C@@H](NP(=O)(CC/C=C(\C)CO)N[C@H](C(=O)OC)C(C)C)C(C)C [Compound 17] | – | 4.00 to 5.00 | –
